Measurements published in publication PMC4969713 (Journal of Alzheimer's Disease, 2016).
Counter-ions that a name gives are not always drawn.

What was measured:
male adult SHK mice = assay: 14 days toxicity, mice; format: in vivo; conditions: 5 mg/kg PO daily
Summary of the method: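 Mice randomly assigned to a vehicle group or a 5 mg/kg group.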

[1] = Pharmacokinetics in Rhesus monkeys; format: in vivo; conditions: for AUC / Cmax / k el / half-life: rhesus monkey, in vivo; for k el: Kel
laboratory rabbits = assay: 30 days toxicity, rabbits; format: in vivo; conditions: 4 mg/kg PO daily
[2] = Stability in murine blood plasma; format: in vitro ADME, mouse; conditions: 30-min incubation, room temperature
male BALB/c mice = assay: Passive avoidance, scopolamine-induced amnesia, mice; format: in vivo
hERG potassium channel = hERG potassium channel (Homo sapiens, UniProt Q12809); assay: hERG single cell patch clamp in HEK cells
[3] = iv, 2 mg/kg, monkey 34887, IV 2 mg/kg
[4] = iv, 2 mg/kg, monkey 35188, IV 2 mg/kg
[5] = po, 10 mg/kg, Mean, PO 10 mg/kg
[6] = po, 10 mg/kg, monkey 34920, PO 10 mg/kg
[7] = po, 10 mg/kg, monkey 35189, PO 10 mg/kg

Chain of hERG potassium channel (Q12809 whole entry): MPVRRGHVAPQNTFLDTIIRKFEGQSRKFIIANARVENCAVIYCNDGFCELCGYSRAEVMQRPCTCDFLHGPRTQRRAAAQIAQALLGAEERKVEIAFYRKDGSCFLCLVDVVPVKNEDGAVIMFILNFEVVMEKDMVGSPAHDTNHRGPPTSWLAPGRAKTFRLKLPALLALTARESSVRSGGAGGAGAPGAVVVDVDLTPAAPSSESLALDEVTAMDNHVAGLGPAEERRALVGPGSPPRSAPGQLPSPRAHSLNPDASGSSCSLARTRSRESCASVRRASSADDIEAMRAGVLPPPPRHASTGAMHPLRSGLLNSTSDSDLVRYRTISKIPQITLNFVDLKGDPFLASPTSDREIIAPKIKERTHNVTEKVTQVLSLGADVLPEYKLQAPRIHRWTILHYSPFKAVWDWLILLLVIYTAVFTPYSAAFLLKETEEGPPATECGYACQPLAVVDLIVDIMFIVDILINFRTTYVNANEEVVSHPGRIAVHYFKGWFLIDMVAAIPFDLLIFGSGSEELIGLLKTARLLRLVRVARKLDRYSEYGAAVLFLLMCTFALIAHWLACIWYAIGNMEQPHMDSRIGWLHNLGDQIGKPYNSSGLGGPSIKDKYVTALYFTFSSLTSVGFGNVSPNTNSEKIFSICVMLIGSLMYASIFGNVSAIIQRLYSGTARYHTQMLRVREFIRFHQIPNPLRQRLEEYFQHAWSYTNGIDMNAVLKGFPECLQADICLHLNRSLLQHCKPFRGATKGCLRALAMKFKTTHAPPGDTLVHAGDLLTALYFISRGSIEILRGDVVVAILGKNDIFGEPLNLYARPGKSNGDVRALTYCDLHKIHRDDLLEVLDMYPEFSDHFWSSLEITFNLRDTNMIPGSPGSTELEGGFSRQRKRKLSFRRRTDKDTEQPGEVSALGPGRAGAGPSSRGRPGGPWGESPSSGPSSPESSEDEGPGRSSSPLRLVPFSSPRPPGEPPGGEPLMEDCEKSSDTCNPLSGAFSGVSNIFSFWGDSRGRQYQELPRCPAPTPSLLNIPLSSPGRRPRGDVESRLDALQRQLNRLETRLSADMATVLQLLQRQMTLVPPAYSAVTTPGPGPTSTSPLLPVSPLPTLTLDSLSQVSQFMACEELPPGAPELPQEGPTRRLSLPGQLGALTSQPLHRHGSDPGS

## Cc1ccc2c(c1)c1c(n2CCc2ccccc2)CCN(C)C1 [AVN-101, 2,8-dimethyl-5-penethyl-2,3,4,5-tetra-hydro-1h-pyrido[[4,3-B]]indole hydrochloride]
Male adult SHK mice
  signs of toxicity: No signs of toxicity
[1]; PO 10 mg/kg vs IV 2 mg/kg, mean
  Fabs: 15.3%
[1]; iv, 2 mg/kg, AUC0 ⟶t, Mean, IV 2 mg/kg
  AUC: 426 ng·h/mL
[1]; iv, 2 mg/kg, AUC0 ⟶t, monkey 34887, IV 2 mg/kg
  AUC: 356 ng·h/mL
[1]; iv, 2 mg/kg, AUC0 ⟶t, monkey 35188, IV 2 mg/kg
  AUC: 496 ng·h/mL
[1]; iv, 2 mg/kg, AUC0 ⟶∞, Mean, IV 2 mg/kg
  AUC: 792 ng·h/mL
[1]; iv, 2 mg/kg, AUC0 ⟶∞, monkey 34887, IV 2 mg/kg
  AUC: 388 ng·h/mL
[1]; iv, 2 mg/kg, AUC0 ⟶∞, monkey 35188, IV 2 mg/kg
  AUC: 1200 ng·h/mL
[1]; iv, 2 mg/kg, Mean, IV 2 mg/kg
  Cmax: 324 ng/mL
  k el: 0.000208 s⁻¹
[1]; [3]
  Cmax: 304 ng/mL
  k el: 0.000347 s⁻¹
[1]; [4]
  Cmax: 345 ng/mL
  k el: 7.17e-05 s⁻¹
[1]; iv, 2 mg/kg, T1/2, Mean, IV 2 mg/kg
  half-life: 98 min
[1]; iv, 2 mg/kg, T1/2, monkey 34887, IV 2 mg/kg
  half-life: 33 min
[1]; iv, 2 mg/kg, T1/2, monkey 35188, IV 2 mg/kg
  half-life: 162 min
[1]; po, 10 mg/kg, AUC0 ⟶t, Mean, PO 10 mg/kg
  AUC: 360 ng·h/mL
[1]; po, 10 mg/kg, AUC0 ⟶t, monkey 34920, PO 10 mg/kg
  AUC: 321 ng·h/mL
[1]; po, 10 mg/kg, AUC0 ⟶t, monkey 35189, PO 10 mg/kg
  AUC: 398 ng·h/mL
[1]; po, 10 mg/kg, AUC0 ⟶∞, Mean, PO 10 mg/kg
  AUC: 606 ng·h/mL
[1]; po, 10 mg/kg, AUC0 ⟶∞, monkey 34920, PO 10 mg/kg
  AUC: 637 ng·h/mL
[1]; po, 10 mg/kg, AUC0 ⟶∞, monkey 35189, PO 10 mg/kg
  AUC: 575 ng·h/mL
[1]; [5]
  Cmax: 66 ng/mL
  k el: 3.67e-05 s⁻¹
[1]; [6]
  Cmax: 53 ng/mL
  k el: 2.67e-05 s⁻¹
[1]; [7]
  Cmax: 79 ng/mL
  k el: 4.5e-05 s⁻¹
[1]; po, 10 mg/kg, T1/2, Mean, PO 10 mg/kg
  half-life: 346 min
[1]; po, 10 mg/kg, T1/2, monkey 34920, PO 10 mg/kg
  half-life: 438 min
[1]; po, 10 mg/kg, T1/2, monkey 35189, PO 10 mg/kg
  half-life: 255 min
Laboratory rabbits
  body weight, plasma biochemistry markers, macro- and microscopic observations: No changes
  kidney finding, one of 3 males: small infarctions in cortical substance of the kidneys
  ovary finding, one of 3 females: ovary hypo function
[2]
  residual amount of original compound: 16%
Male BALB/c mice; AVN-101 5 mg/kg IP
  reversal of scopolamine-induced amnesia vs comparators: equal to or more effective than either memantine or tacrine
Male BALB/c mice; IP, scopolamine 0.3 mg/kg
  lowest dose with preventative effect on scopolamine-induced amnesic parameters: 0.02 mg/kg
Male BALB/c mice; scopolamine model
  anti-amnesic dose: 0.05 mg/kg
hERG potassium channel
  IC50: 580 nM
